ChEMBL document CHEMBL4261484, “Design, synthesis and anticonvulsant-analgesic activity of new N-[(phenoxy)alkyl]- and N-[(phenoxy)ethoxyethyl]aminoalkanols” (Medchemcomm, 2017)
The source made the active and inactive calls.

Legend:
[1] = tested on: Mus musculus; assay: Toxicity in mouse at 100 mg/kg, ip measured during maximal electroshock seizure test; assay type: organism-based; settings: in vivo
[2] = tested on: Mus musculus; assay: Neurotoxicity in mouse assessed as motor impairment at 100 mg/kg, ip measured for one min by rotarod test; assay type: toxicity, organism-based; settings: in vivo, 1 min
How it was run: (§1)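 Mice trained on an accelerating rotarod, then tested at least 24 h later after ip pretreatment, on a rod turning at 10 rpm. Neurotoxicity was scored as failure to stay on the rod for one minute. Read-out is mice impaired over mice tested.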

[3] = tested on: Mus musculus; assay: Toxicity in mouse at 30 mg/kg, ip measured during maximal electroshock seizure test; assay type: organism-based; settings: in vivo
[4] = tested on: Mus musculus; assay: Anticonvulsant activity in mouse assessed as protection against maximal electroshock-induced seizures at 100 mg/kg, ip; assay type: functional, organism-based
How it was run: (§2)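 Mice dosed ip; maximal seizures induced by auricular electroshock (25 mA, 500 V, 50 Hz, 0.2 s). Endpoint: hind-limb tonic extension; animals without it scored protected. Read-out is number protected over number tested.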

[5] = tested on: Mus musculus; assay: Anticonvulsant activity in mouse assessed as protection against maximal electroshock-induced seizures at 30 mg/kg, ip; assay type: functional, organism-based; how it was run: as §2
[6] = tested on: Mus musculus; assay: Anticonvulsant activity in ip dosed mouse assessed as protection against maximal electroshock-induced seizures; assay type: functional
How it was run: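 Mice were dosed ip. Maximal seizures were induced by auricular electrodes (25 mA, 500 V, 50 Hz, 0.2 s). Absence of hind-limb tonic extension counted as protection. […] Motor impairment was scored on a 10 rpm rotarod, giving TD50 the same way.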

[7] = Neurotoxicity in ip dosed mouse assessed as motor impairment measured for one min by rotarod test; assay type: toxicity, organism-based; settings: in vivo; how it was run: as §1
[8] = tested on: Mus musculus; assay: Toxicity in mouse at 25 mg/kg, ip measured during maximal electroshock seizure test; assay type: organism-based; settings: in vivo
[9] = Protection index, ratio of TD50 for neurotoxicity in ip dosed mouse by rotarod test to ED50 for anticonvulsant activity in mouse by maximal electroshock seizure test; assay type: toxicity, organism-based; settings: in vivo, read-out: Ratio TD50/ED50
[10] = tested on: Mus musculus; assay: Anticonvulsant activity in mouse assessed as protection against maximal electroshock-induced seizures at 20 mg/kg, ip; assay type: functional, organism-based; how it was run: as §2
[11] = tested on: Mus musculus; assay: Toxicity in mouse at 10 mg/kg, ip measured during maximal electroshock seizure test; assay type: organism-based; settings: in vivo
[12] = tested on: Mus musculus; assay: Toxicity in mouse at 15 mg/kg, ip measured during maximal electroshock seizure test; assay type: organism-based; settings: in vivo
[13] = tested on: Mus musculus; assay: Toxicity in mouse at 20 mg/kg, ip measured during maximal electroshock seizure test; assay type: organism-based; settings: in vivo
[14] = tested on: Mus musculus; assay: Neurotoxicity in mouse assessed as motor impairment at 30 mg/kg, ip measured for one min by rotarod test; assay type: toxicity, organism-based; settings: in vivo, 1 min; how it was run: as §1
[15] = tested on: Mus musculus; assay: Anticonvulsant activity in mouse assessed as protection against maximal electroshock-induced seizures at 60 mg/kg, ip; assay type: functional, organism-based; how it was run: as §2
[16] = tested on: Mus musculus; assay: Analgesic activity in mouse assessed as decrease in time of paw licking during phase 2 at 32 mg/kg, ip measured for 15 to 30 mins by formalin test relative to control; assay type: functional; parameters: scale not given: the % may be the effect or the level left
How it was run: (§3)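 Formalin test in mice: 20 μL of 5% formalin injected intraplantarly into the right hind paw. Each mouse was observed alone in a glass beaker for 30 min. Time (s) spent licking or biting the injected paw was recorded at 0–5 min (acute phase) and 15–30 min (inflammatory phase).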

[17] = tested on: Mus musculus; assay: Anticonvulsant activity in mouse assessed as current strength required to induce tonic hind-limb extension in 50% of the animals at 20 mg/kg, ip by maximal electroshock seizure threshold test (reference value: 6.05 to 8.13 mA); assay type: functional
[18] = tested on: Mus musculus; assay: Anticonvulsant activity in mouse assessed as protection against subcutaneous pentylenetetrazole-induced seizures at 30 mg/kg, ip measured for 30 mins post pentylenetetrazole challenge at 0.5 hrs after compound dosing relative to control; assay type: functional
[19] = tested on: Mus musculus; assay: Neurotoxicity in mouse assessed as motor impairment by measuring time of escaping from chimney at 32 mg/kg, ip measured for 60 secs (reference value: 8.87 +/- 1.79 secs); assay type: toxicity, organism-based; settings: in vivo, 1 min
How it was run: (§4)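 Mice dosed ip; trained, selected animals placed in a horizontal tube 25 cm long and 2.5 cm in diameter, then tube reversed so mice must climb out backward. Read-outs: escape time (s) ± SEM and % animals losing coordination versus control. Unpaired t test.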

[20] = tested on: Mus musculus; assay: Anticonvulsant activity in mouse assessed as protection against subcutaneous pentylenetetrazole-induced seizures at 100 mg/kg, ip measured for 30 mins post pentylenetetrazole challenge at 0.5 hrs after compound dosing relative to control; assay type: functional
[21] = tested on: Mus musculus; assay: Toxicity in mouse assessed as effect on spontaneous activity at 32 mg/kg, ip measured for 30 mins by photoresistor actometer relative to control; assay type: organism-based; settings: in vivo, 0.5 h
How it was run: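 Mice dosed ip; locomotor activity by photoresistor actometers counting light-beam interruptions. Each mouse was habituated 30 min in a cage, then crossings were counted over a 30 min session. Data are mean ± SEM and % change vs control; unpaired t test.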

[22] = tested on: Mus musculus; assay: Neurotoxicity in mouse assessed as motor impairment by measuring loss of coordination at 32 mg/kg, ip measured for 60 secs by chimney test relative to control; assay type: toxicity, organism-based; settings: in vivo, 1 min; how it was run: as §4
[23] = tested on: Mus musculus; assay: Anticonvulsant activity in mouse assessed as protection against subcutaneous pentylenetetrazole-induced seizures by measuring latency time of tonic seizures at 100 mg/kg, ip measured for 30 mins post pentylenetetrazole challenge at 0.5 hrs after compound dosing (reference value: 562.8 to 614.9 secs); assay type: functional
[24] = tested on: Mus musculus; assay: Analgesic activity in mouse assessed as decrease in time of paw licking during phase 1 at 32 mg/kg, ip measured for 5 mins by formalin test relative to control; assay type: functional; parameters: scale not given: the % may be the effect or the level left; how it was run: as §3
[25] = tested on: Mus musculus; assay: Anticonvulsant activity in mouse assessed as protection against maximal electroshock-induced seizures at 10 mg/kg, ip; assay type: functional, organism-based; how it was run: as §2
[26] = tested on: Mus musculus; assay: Anticonvulsant activity in mouse assessed as protection against subcutaneous pentylenetetrazole-induced seizures by measuring latency time of tonic seizures at 30 mg/kg, ip measured for 30 mins post pentylenetetrazole challenge at 0.5 hrs after compound dosing (reference value: 562.8 to 614.9 secs); assay type: functional
[27] = tested on: HepG2; assay: Cytotoxicity against human HepG2 cells assessed as effect on cell viability at 10 to 250 uM after 24 hrs by neutral red assay; assay type: cell-based; settings: hepg2, 24 h
How it was run: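 HepG2 cells seeded at 5 × 10^4 per well, then after 24 h given medium with 10–250 μM for 24 h. Viability by neutral red staining, OD 570 nm. Results are % of control ± SEM, three independent experiments.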

[28] = tested on: HepG2; assay: Cytotoxicity against human HepG2 cells assessed as effect on cell viability at 10 to 250 uM after 24 hrs by MTT assay; assay type: cell-based; settings: hepg2, 24 h
How it was run: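 HepG2 cells grown in MEM with 10% FBS (37 °C, 5% CO2) and seeded at 1 × 10^4. After overnight culture, exposed to 10–250 μM for 24 h. MTT for 3 h, formazan dissolved, OD 570 nm. Viability is % of control ± SEM from three independent experiments.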

[29] = tested on: Mus musculus; assay: Anticonvulsant activity in mouse assessed as increase in electroconvulsive threshold at 20 mg/kg, ip by maximal electroshock seizure threshold test relative to control; assay type: functional
[30] = Cytotoxicity against mouse CRL-2541 cells assessed as effect on cell viability at 10 to 250 uM after 24 hrs by MTT assay; assay type: cell-based

Structure (SMILES) | Activity [1] | Activity [2] | Activity [3] | Activity [4] | ED50 [6] [mg/kg] | other results
CCC(O)CNCCOCCOc1cc(Cl)ccc1C (racemic) | Non-Toxic | Toxic | Non-Toxic | Active | – | Activity [5]: inactive
Cc1cccc(Cl)c1OCCOCCNC[C@H](O)c1ccccc1 | – | Toxic | – | – | – | –
Cc1cccc(Cl)c1OCCCCN[C@@H](C)CO | – | Toxic | – | – | – | –
Cc1cccc(C)c1OCC(C)N (stereo unspecified) [MEXILETINE] | – | – | – | – | 20 | –
Cc1cccc(C)c1OCCCCNCC(C)O (racemic) | Non-Toxic | – | Non-Toxic | Active | 27.1 | TD50 at 1 min [7]: 43.3 mg/kg; Activity [8]: Non-Toxic; selectivity ratio [9]: 1.6
Cc1cccc(C)c1OCCOCCNCC(O)c1ccccc1 (racemic) | Non-Toxic | – | – | Active | 13 | Activity [10]: Active; TD50 at 1 min [7]: 36 mg/kg; selectivity ratio [9]: 2.76; Activity [11]: Non-Toxic; Activity [12]: Non-Toxic; Activity [13]: Non-Toxic
Cc1ccc(Cl)c(OCCOCCN2CCC(O)CC2)c1 | Non-Toxic | – | – | Active | – | Activity [14]: Non-Toxic; Activity [5]: inactive
CC[C@H](CO)NCCCCOc1cc(C)ccc1Cl | Non-Toxic | Toxic | Non-Toxic | Active | – | Activity [14]: Non-Toxic
Cc1cccc(Cl)c1OCCCCNC(C)CO (racemic) | Non-Toxic | – | – | Active | 19.1 | TD50 at 1 min [7]: 45.7 mg/kg; selectivity ratio [9]: 2.4; Activity [12]: Non-Toxic; Activity [13]: Non-Toxic
Cc1cccc(Cl)c1OCCCCN[C@H]1CC[C@H](O)CC1 | Non-Toxic | – | – | Active | 41.1 | TD50 at 1 min [7]: 50 mg/kg; selectivity ratio [9]: 1.22
Cc1cccc(C)c1OCCCCN[C@H]1CC[C@H](O)CC1 | Toxic | – | – | – | – | Activity [15]: inactive
Cc1cccc(Cl)c1OCCCCN[C@H]1CCCC[C@@H]1O.Cl (racemic) | Toxic | Toxic | – | – | – | –
Cc1ccc(Cl)c(OCCCCN[C@H](C)CO)c1 | Non-Toxic | Toxic | Non-Toxic | Active | – | Activity [14]: Non-Toxic; Activity [5]: inactive
Cc1ccc(Cl)c(OCCN[C@H]2CC[C@H](O)CC2)c1 | – | Toxic | – | – | – | –
CCC(CO)NCCCCOc1cc(C)ccc1Cl (racemic) | Non-Toxic | Toxic | Non-Toxic | Active | – | Activity [14]: Non-Toxic
CC[C@@H](CO)NCCOc1c(C)cccc1C | – | – | – | – | – | selectivity ratio [9]: 4.55
Cc1ccc(Cl)c(OCCCCNC(C)CO)c1 (racemic) | Non-Toxic | Toxic | Non-Toxic | Active | – | Activity [14]: Non-Toxic; Activity [5]: inactive
Cc1ccc(OCCN[C@H]2CCCC[C@@H]2O)c(C)c1 (racemic) | Non-Toxic | – | – | Active | 31.8 | Activity [16]: 46.16%; Activity [17]: 9.33 mA; Activity [18]: 2.42%; TD50 at 1 min [7]: 76.8 mg/kg; Time [19]: 4.75 s; Activity [20]: 57.71%; Activity [21]: 8.2%; selectivity ratio [9]: 2.41; Activity [11]: Toxic; Activity [22]: 0%; Time [23]: 921 s; Activity [24]: 18.55%; Activity [25]: inactive; Time [26]: 576.4 s; Activity [27]: Non-Toxic; Activity [28]: Non-Toxic; Activity [29]: 23.9%; Activity [30]: Non-Toxic
Cc1ccc(Cl)c(OCCN2CCC(O)CC2)c1 | Non-Toxic | Toxic | – | Active | – | –
CCC(CO)NCCOCCOc1cc(C)ccc1Cl (racemic) | – | Toxic | – | Active | – | Activity [14]: Non-Toxic
CC(C)NCC(O)COc1cccc2ccccc12 (stereo unspecified) [PROPRANOLOL] | – | – | – | – | 15 | –
CC[C@@H](CO)NCCCCOc1cc(C)ccc1Cl | Non-Toxic | Toxic | Non-Toxic | Active | – | Activity [5]: inactive
